Assay results reported in ChEMBL document CHEMBL3046529, “Chiral gamma-aryl-1H-1,2,4-triazole derivatives as highly potential antifungal agents: Design, synthesis, structure, and in vitro fungicidal activities” (J Agric Food Chem, 2008).

Key:
Dothiorella gregaria [1] = assay: In vitro fungicidal activity against Dothiorella gregaria assessed as mycelial growth inhibition at 100 mg/l at 26 degC after 48 hr by agar diffusion assay; format: functional; conditions: read-out: GI
Outline: (§1)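 Compound is dissolved in DMF and added aseptically to autoclaved agar that has cooled to about 45-50 °C, giving 100 mg/L in the medium. Solvent never exceeds […]. Plain medium is the blank. A 5 mm mycelial plug, cut from the margin of an actively growing colony, goes in the plate centre. Three replicate plates are sealed and kept at 26 °C in darkness. Colony diameter is read at 48 h. Inhibition % = (control − treated diameter)/control diameter.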

Fusarium oxysporum [2] = assay: In vitro fungicidal activity against Fusarium oxysporum assessed as mycelial growth inhibition at 100 mg/l at 26 degC after 48 hr by agar diffusion assay; format: functional; conditions: read-out: GI; outline: as §1
Fusarium graminearum [3] = assay: In vitro fungicidal activity against Fusarium graminearum assessed as mycelial growth inhibition at 100 mg/l at 26 degC after 48 hr by agar diffusion assay; format: functional; conditions: read-out: GI; outline: as §1
Rhizoctonia solani [4] = assay: In vitro fungicidal activity against Rhizoctonia solani assessed as mycelial growth inhibition at 100 mg/l at 26 degC after 48 hr by agar diffusion assay; format: functional; conditions: read-out: GI; outline: as §1
Colletotrichum gossypii [5] = assay: In vitro fungicidal activity against Colletotrichum gossypii assessed as mycelial growth inhibition at 100 mg/l at 26 degC after 48 hr by agar diffusion assay; format: functional; conditions: read-out: GI; outline: as §1
Botrytis cinerea [6] = assay: In vitro fungicidal activity against Botryotinia fuckeliana assessed as mycelial growth inhibition at 100 mg/l at 26 degC after 48 hr by agar diffusion assay; format: functional; conditions: read-out: GI; outline: as §1
Colletotrichum gossypii [7] = assay: In vitro fungicidal activity against Colletotrichum gossypii assessed as mycelial growth inhibition at 50 mg/l at 26 degC after 48 hr by agar diffusion assay; format: functional; conditions: read-out: GI
Botrytis cinerea [8] = assay: In vitro fungicidal activity against Botryotinia fuckeliana assessed as mycelial growth inhibition at 50 mg/l at 26 degC after 48 hr by agar diffusion assay; format: functional; conditions: read-out: GI
Rhizoctonia solani [9] = assay: In vitro fungicidal activity against Rhizoctonia solani assessed as mycelial growth inhibition at 26 degC after 48 hr by agar diffusion assay; format: functional, organism-based
Fusarium oxysporum [10] = assay: In vitro fungicidal activity against Fusarium oxysporum assessed as mycelial growth inhibition at 26 degC after 48 hr by agar diffusion assay; format: functional, organism-based
Dothiorella gregaria [11] = assay: In vitro fungicidal activity against Dothiorella gregaria assessed as mycelial growth inhibition at 26 degC after 48 hr by agar diffusion assay; format: functional, organism-based
Colletotrichum gossypii [12] = assay: In vitro fungicidal activity against Colletotrichum gossypii assessed as mycelial growth inhibition at 26 degC after 48 hr by agar diffusion assay; format: functional, organism-based
Fusarium graminearum [13] = assay: In vitro fungicidal activity against Fusarium graminearum assessed as mycelial growth inhibition at 26 degC after 48 hr by agar diffusion assay; format: functional, organism-based
Botrytis cinerea [14] = assay: In vitro fungicidal activity against Botryotinia fuckeliana assessed as mycelial growth inhibition at 26 degC after 48 hr by agar diffusion assay; format: functional, organism-based
Rhizoctonia solani [15] = assay: In vitro fungicidal activity against Rhizoctonia solani assessed as mycelial growth inhibition at 50 mg/l at 26 degC after 48 hr by agar diffusion assay; format: functional; conditions: read-out: GI
Dothiorella gregaria [16] = assay: In vitro fungicidal activity against Dothiorella gregaria assessed as mycelial growth inhibition at 50 mg/l at 26 degC after 48 hr by agar diffusion assay; format: functional; conditions: read-out: GI
Fusarium graminearum [17] = assay: In vitro fungicidal activity against Fusarium graminearum assessed as mycelial growth inhibition at 50 mg/l at 26 degC after 48 hr by agar diffusion assay; format: functional; conditions: read-out: GI
Fusarium oxysporum [18] = assay: In vitro fungicidal activity against Fusarium oxysporum assessed as mycelial growth inhibition at 50 mg/l at 26 degC after 48 hr by agar diffusion assay; format: functional; conditions: read-out: GI

Row | SMILES | inhibition of growth at 100 µg/mL (Dothiorella gregaria [1]) | inhibition of growth at 100 µg/mL (Fusarium oxysporum [2]) | inhibition of growth at 100 µg/mL (Fusarium graminearum [3]) | inhibition of growth at 100 µg/mL (Rhizoctonia solani [4]) | inhibition of growth at 100 µg/mL (Colletotrichum gossypii [5]) | inhibition of growth at 100 µg/mL (Botrytis cinerea [6]) | inhibition of growth at 50 µg/mL (Colletotrichum gossypii [7]) | inhibition of growth at 50 µg/mL (Botrytis cinerea [8]) | EC50 (Rhizoctonia solani [9]) | EC50 (Fusarium oxysporum [10]) | EC50 (Dothiorella gregaria [11]) | EC50 (Colletotrichum gossypii [12]) | EC50 (Fusarium graminearum [13]) | EC50 (Botrytis cinerea [14]) | inhibition of growth at 50 µg/mL (Rhizoctonia solani [15]) | inhibition of growth at 50 µg/mL (Dothiorella gregaria [16]) | inhibition of growth at 50 µg/mL (Fusarium graminearum [17]) | inhibition of growth at 50 µg/mL (Fusarium oxysporum [18])
1 | CCC[C@@H](CCn1cncn1)c1ccc(F)cc1 | 83% | 73% | 83% | 86% | 90% | 94% | – | – | – | – | – | – | – | – | – | – | – | –
2 | CCCC[C@@H](CCn1cncn1)c1ccc(F)cc1 | 97% | 96% | 83% | 100% | 95% | 96% | 85% | 81% | 49 µM | 109 µM | 79 µM | 63 µM | 104 µM | 56 µM | 88% | 71% | 70% | 88%
3 | CCC[C@H](CCn1cncn1)c1ccccc1 | 100% | 80% | 83% | 97% | 92% | 98% | – | – | – | – | – | – | – | – | – | – | – | –
4 | CCCC[C@@H](CCn1cncn1)c1ccccc1 | 96% | 74% | 71% | 87% | 82% | 91% | – | – | – | – | – | – | – | – | – | – | – | –
5 | CCC[C@H](CCn1cncn1)c1ccc(OC)cc1 | 90% | 90% | 66% | 78% | 80% | 60% | – | – | – | – | – | – | – | – | – | – | – | –
6 | CC[C@H](CCn1cncn1)c1ccccc1 | 81% | 60% | 60% | 80% | 70% | 52% | – | – | – | – | – | – | – | – | – | – | – | –
7 | CC[C@@H](CCn1cncn1)c1ccc(OC)cc1 | 45% | 40% | 42% | 73% | 50% | 30% | – | – | – | – | – | – | – | – | – | – | – | –
8 | CCCC[C@H](CCn1cncn1)c1ccccc1 | 100% | 66% | 71% | 90% | 87% | 91% | – | – | – | – | – | – | – | – | – | – | – | –
9 | CC[C@H](CCn1cncn1)c1ccc(OC)cc1 | 82% | 65% | 66% | 60% | 55% | 30% | – | – | – | – | – | – | – | – | – | – | – | –
10 | CCC[C@@H](CCn1cncn1)c1ccc(OC)cc1 | 93% | 75% | 76% | 90% | 90% | 92% | – | – | – | – | – | – | – | – | – | – | – | –
11 | CCCC[C@H](CCn1cncn1)c1ccc(F)cc1 | 100% | 100% | 95% | 100% | 100% | 100% | 100% | 100% | 36 µM | 112 µM | 15 µM | 61 µM | 66 µM | 61 µM | 99% | 100% | 89% | 99%
12 | CCCC[C@H](CCn1cncn1)c1ccc(Cl)cc1 | 100% | 82% | 73% | 91% | 85% | 88% | – | – | – | – | – | – | – | – | – | – | – | –
13 | CC[C@@H](CCn1cncn1)c1ccc(F)cc1 | 75% | 60% | 56% | 85% | 65% | 52% | – | – | – | – | – | – | – | – | – | – | – | –
14 | CCC[C@H](CCn1cncn1)c1ccc(F)cc1 | 100% | 82% | 85% | 90% | 95% | 71% | – | – | – | – | – | – | – | – | – | – | – | –
15 | CC[C@@H](CCn1cncn1)c1ccccc1 | 60% | 55% | 63% | 75% | 50% | 52% | – | – | – | – | – | – | – | – | – | – | – | –
16 | CCC[C@@H](CCn1cncn1)c1ccccc1 | 67% | 55% | 52% | 78% | 75% | 44% | – | – | – | – | – | – | – | – | – | – | – | –
17 | CC[C@@H](CCn1cncn1)c1ccc(Cl)cc1 | 80% | 80% | 73% | 83% | 85% | 84% | – | – | – | – | – | – | – | – | – | – | – | –
18 | CC(C)(C)C(=O)C(Oc1ccc(Cl)cc1)n1cncn1 (configuration not stated) [TRIADIMEFON] | 71% | 97% | 76% | 100% | 100% | 96% | 97% | 78% | 14 µM | 40 µM | 317 µM | 19 µM | 163 µM | 41 µM | 91% | 14% | 59% | 91%
19 | CCCC[C@@H](CCn1cncn1)c1ccc(Cl)cc1 | 97% | 78% | 69% | 84% | 85% | 94% | – | – | – | – | – | – | – | – | – | – | – | –
20 | CC[C@H](CCn1cncn1)c1ccc(F)cc1 | 82% | 50% | 63% | 82% | 78% | 36% | – | – | – | – | – | – | – | – | – | – | – | –
21 | CC[C@H](CCn1cncn1)c1ccc(Cl)cc1 | 93% | 91% | 76% | 85% | 97% | 94% | – | – | – | – | – | – | – | – | – | – | – | –
